PubChem BioAssay AID652163 (Broad Institute, 2013)
Hit rate of the full screen: of about 360,000 compounds, about 500 (0.14%) were called active.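 Rule for the calls: active = mean inhibition of at least 70% across replicates, with every replicate also reaching that level; inconclusive = mean inhibition reaches 70% but some replicates fall short; inactive = mean inhibition below 70%.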 The full list was thinned out, with actives kept by preference.

Target: Protein S100-A4 (Homo sapiens) (UniProt P26447)
Sequence (P26447 whole entry, looked up): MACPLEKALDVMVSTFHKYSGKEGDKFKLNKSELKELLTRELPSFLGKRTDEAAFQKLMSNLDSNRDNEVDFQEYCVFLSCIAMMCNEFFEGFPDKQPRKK
Assay: inhibitors of S100A4-myosin IIA peptide binding, primary screen, biochemical, fluorescence polarization, TAMRA-MyoIIA peptide (AID 652163)
Details: at 10.7 µM, active compounds read high
How it was run: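 Compound dosing: one dose per compound; test system: human S100A4 monomer with TAMRA-labelled myosin IIA peptide; probe or stimulus: TAMRA-labelled myosin IIA heavy-chain peptide probe, 5 nM; medium: HEPES buffer with Ca2+, pH 7.2; schedule: 5 min incubation before reading; benchmarks: neutral control DMSO, positive control TFP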

inhibition, inactive:
CO[C@@H]1CN(C)C(=O)c2cc(NC(=O)Nc3ccc4c(c3)OCO4)ccc2OC[C@@H](C)NC[C@@H]1C -4.97%, CN(C)C(=O)[C@@H]1[C@@H](CO)[C@@H]2Cn3c(ccc(C4=CCCC4)c3=O)[C@H]1N2Cc1ccccn1 6.14%, O=C(c1cnccn1)N1CC(=O)N2[C@H](C1)[C@@H](c1ccc(C#CC3CCCC3)cc1)[C@@H]2CO -1.65%, CN(C)C(=O)[C@@H]1[C@@H](CO)[C@@H]2Cn3c(ccc(-c4ccccc4F)c3=O)[C@@H]2N1C(=O)C1CC1 -4.07%, CCCN(C)C[C@@H]1Oc2cc(C#Cc3ccc(F)cc3)ccc2S(=O)(=O)N([C@H](C)CO)C[C@H]1C -10.2%, CC(C)C#Cc1ccc2c(c1)O[C@@H](CN(C)C(=O)Nc1ccccc1)[C@H](C)CN([C@H](C)CO)S2(=O)=O 15.5%, O=C(C[C@@H]1CC[C@@H]2[C@H](COC[C@H](O)CN2C(=O)c2ccc3c(c2)OCO3)O1)NC1CCCC1 6.17%, COCC(=O)N1[C@H](CO)[C@H](c2ccccc2)C12CN(C(=O)NC1CCCCC1)C2 14.7%, CN(C)CC(=O)N[C@H]1CC[C@@H](CCNC(=O)C2CCCC2)O[C@@H]1CO 4.07%, COc1ccc2c3c([nH]c2c1)[C@@H](CO)N(C(=O)c1cccc(F)c1)CC31CN(C(C)=O)C1 -5.37%, CO[C@H]1CN(C)C(=O)c2cc(NC(=O)C3CC3)ccc2OC[C@H](C)N(Cc2ccccc2)C[C@H]1C 3.65%, C[C@@H]1CN([C@H](C)CO)C(=O)c2cccc(NS(=O)(=O)c3ccc(Cl)cc3)c2O[C@H]1CN(C)C(=O)NC1CCCCC1 3.25%, Cc1cccc(CN(C)C[C@H]2OCc3cn(nn3)CCCC(=O)N([C@@H](C)CO)C[C@H]2C)c1 -6.24%, O=C(C[C@H]1CC[C@@H]2[C@H](COC[C@H](O)CN2CCC(F)(F)F)O1)NCC1CC1 -3.95%, O=C(NCC1CC1)[C@H]1[C@H](CO)[C@H]2Cn3c(ccc(/C=C/c4ccccc4)c3=O)[C@@H]1N2C(=O)C1CCC1 5.09%, CN1c2ccc([N+](=O)[O-])cc2C(C)(C)C12C=Cc1cc(C(=O)O)ccc1O2 (stereo not given) -14.5%, CO[C@@H]1CN(C)C(=O)c2cc(NC(=O)C3CC3)ccc2OC[C@H](C)N(C(=O)CN(C)C)C[C@H]1C -3.57%, O=C(NCC1CC1)[C@@H]1[C@@H](CO)[C@@H]2Cn3c(ccc(-c4ccccc4)c3=O)[C@H]1N2C(=O)C1CC1 5.45%, Cc1noc(C)c1NC(=O)N(C)C[C@@H]1OCCCC[C@H](C)Oc2ccc(NC(=O)CCC(F)(F)F)cc2C(=O)N([C@@H](C)CO)C[C@@H]1C 5.68%, O=C(C[C@H]1C[C@H]2c3cc(NC(=O)Nc4ccccc4)ccc3O[C@H]2[C@H](CO)O1)NC1CCCC1 -3.39%, CN(C)C(=O)c1ccc(-c2ccc([C@@H]3[C@H](C#N)N(C(=O)C4CC4)[C@H]3CO)cc2)cc1 -6.47%, CCC(=O)Nc1ccc2c(c1)C(=O)N(C)C[C@H](OC)[C@@H](C)CN(C(=O)c1cnccn1)[C@@H](C)CO2 10.3%, COC(=O)c1c(NC(=O)CSc2nncs2)sc2c1CCCCC2 -2.13%, CCS(=O)(=O)N1[C@H](CO)[C@@H](c2ccccc2)C12CN(C(=O)C1CCC1)C2 -10%, O=C(C[C@@H]1CC[C@H]2[C@@H](COC[C@H](O)CN2S(=O)(=O)c2ccc(F)cc2)O1)N[C@H]1CCN(Cc2ccccc2)C1 2.74%, O=C(C[C@@H]1CC[C@@H]2[C@H](COC[C@@H](O)CN2S(=O)(=O)c2ccccc2)O1)NCC1CCCCC1 -4.89%, C[C@@H]1CN([C@@H](C)CO)C(=O)c2cc(NC(=O)c3ccncc3)ccc2O[C@H]1CN(C)Cc1ccc(C(=O)O)cc1 3.13%, C[C@@H]1CN([C@H](C)CO)C(=O)c2cc(NC(=O)CCCCCC(=O)Nc3ccccc3N)ccc2O[C@H]1CN(C)C(=O)Nc1ccc(C(F)(F)F)cc1 -13%, COc1ccccc1-c1cnc2c(c1)C(=O)N([C@H](C)CO)C[C@H](C)[C@@H](CN(C)CC1CCOCC1)O2 -8.2%, COCC#Cc1ccc([C@@H]2[C@H]3CN(C(=O)C4CCOCC4)CC(=O)N3[C@H]2CO)cc1 10.1%, COCC(=O)N1CC(=O)N2[C@H](CO)[C@@H](c3ccc(C#CC4CCCCC4)cc3)[C@@H]2C1 -8.44%, CCCC#Cc1ccc([C@@H]2[C@@H](CO)N3C(=O)CN(C(=O)Nc4ccc(F)cc4)C[C@@H]23)cc1 5.06%, Cc1noc(C)c1NC(=O)Nc1ccc2c(c1)C(=O)N([C@H](C)CO)C[C@@H](C)[C@H](CN(C)S(=O)(=O)c1ccc(Cl)cc1)OCCCC[C@H](C)O2 -9.02%, C[C@H]1CN([C@@H](C)CO)C(=O)c2cccc(NC(=O)Nc3ccccc3)c2O[C@@H]1CN(C)C(=O)Nc1cccc2ccccc12 8.48%, CCC(=O)N1C[C@H](C)[C@H](OC)CN(C)C(=O)c2ccc(NC(=O)Nc3cccc(F)c3)cc2OC[C@@H]1C -17.6%, O=C(NCC1CC1)[C@@H]1[C@@H](CO)[C@@H]2Cn3c(ccc(-c4ccncc4)c3=O)[C@H]1N2Cc1nccs1 5.95%, Cc1ccc(S(=O)(=O)N(C)C[C@H]2Oc3ccc(NC(=O)Cc4cn(C)c5ccccc45)cc3CC(=O)N([C@@H](C)CO)C[C@H]2C)cc1 12.9%, CN1CCN(C(=O)C[C@@H]2CC[C@@H]3[C@@H](COc4ccc(NC(=O)c5ccc(F)c(F)c5)cc4C(=O)N3C)O2)CC1 -20.1%, O=C(Nc1nccs1)[C@@H]1[C@@H](CO)[C@@H]2Cn3c(ccc(-c4cccnc4)c3=O)[C@@H]2N1CC1CC1 5.29%, CO[C@@H]1CN(C)C(=O)c2cc(NC(=O)c3cc(C)on3)ccc2OC[C@@H](C)N(C(C)=O)C[C@@H]1C -1.83%, COc1ccccc1-c1cnc2c(c1)C(=O)N([C@@H](C)CO)C[C@H](C)[C@H](CN(C)CC1CCOCC1)O2 -4.73%, O=C([C@H]1N[C@H]2c3ccc(-c4ccccc4)c(=O)n3C[C@H]2[C@@H]1CO)N1CCOCC1 -1.77%, CC(=O)N1Cc2cc(C(=O)NCc3cc(F)cc(F)c3)nc(-c3cccc(C4=CCCC4)c3)c2[C@@H]1CCO -14.1%, CN(C)C(=O)c1ccc(-c2ccc([C@@H]3[C@@H](CO)N4CCCCN(CC5CC5)C[C@H]34)cc2)cc1 11.7%, C[C@H]1CN([C@@H](C)CO)C(=O)c2cccc(NC(=O)Nc3ccccc3)c2O[C@H]1CN(C)Cc1ccc(Oc2ccccc2)cc1 -8.88%, COc1ccc(S(=O)(=O)N(C)C[C@H]2Oc3ccc(NC(=O)Nc4c(C)noc4C)cc3C(=O)N([C@@H](C)CO)C[C@@H]2C)cc1 -9.31%, Cc1ccccc1-c1ccc2c(c1)O[C@@H](CN(C)C(=O)Nc1ccc(F)cc1)[C@H](C)CN([C@@H](C)CO)S2(=O)=O -6.84%, CO[C@H]1CN(C)C(=O)c2cc(NS(=O)(=O)c3ccc(C)cc3)ccc2OC[C@H](C)NC[C@H]1C 7.5%, CO[C@H]1CN(C)C(=O)c2ccc(NC(C)=O)cc2OC[C@H](C)N(C(=O)c2ccccc2)C[C@H]1C -4.17%, C[C@@H]1CN([C@@H](C)CO)C(=O)c2cc(C3=CCCC3)cnc2O[C@H]1CN(C)Cc1ccccc1F 0.298%, C/C=C/c1ccccc1[C@@H]1[C@@H](CO)N(S(=O)(=O)c2cccc(F)c2)[C@H]1C#N 15.1%, C[C@H]1CN([C@@H](C)CO)C(=O)c2cccc(NC(=O)c3ccncc3)c2O[C@@H]1CN(C)C 1.35%

inhibition, active:
O=C(O)CSc1c2c(nc3cc(C(=O)Nc4cccc(C(F)(F)F)c4)ccc13)CCCC2 71.4%, Cc1cccc(S(=O)(=O)N2C[C@@H]3[C@H](c4ccccc42)[C@H](CO)N3CC2CCOCC2)c1 86.4%, Cn1cnc(S(=O)(=O)N2C[C@H](O)COC[C@@H]3O[C@H](CC(=O)NC4CCCC4)CC[C@H]32)c1 126%, CO[C@H]1CN(C)C(=O)c2cc(NC(=O)Nc3ccc4c(c3)OCO4)ccc2OC[C@@H](C)NC[C@@H]1C 127%, C[C@@H]1CN([C@@H](C)CO)C(=O)c2cc(NC(=O)c3ccncc3)ccc2O[C@@H]1CN(C)Cc1ccncc1 106%, Cc1noc(C)c1S(=O)(=O)N(C)C[C@H]1OCCCC[C@H](C)Oc2ccc(NS(=O)(=O)c3ccccc3)cc2C(=O)N([C@H](C)CO)C[C@@H]1C 106%, CN1CCN(C(=O)C[C@@H]2C=C[C@@H](NS(=O)(=O)c3cccc(F)c3)[C@@H](CO)O2)CC1 103%, CN1c2ccc(-c3ccccc3)cc2[C@@H]2[C@@H](CCN2C(=O)c2ccccc2)[C@H]1CO 80%
